Experimental data from ChEMBL document CHEMBL1629635, “Effect of DNase and antibiotics on biofilm characteristics” (2009).
≈ marks a conversion by molar mass, not a printed value. Calls of active or inactive are those of the source. The calls are words filed in the database; no cut-off is given here.

Experiments:
Escherichia coli [1] = experiment: Bactericidal activity against Escherichia coli ATCC 25922 assessed as eradication of pre-formed biofilm at 50 times MIC after 24 hrs; type: functional
Summary of the method: (§1)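 24-h, 37°C 96-well biofilms were washed three times with 0.15 M phosphate buffer pH 7.2. They were treated 24 h at 37°C with antibiotic at 50 times MIC, alone or with DNase I at 5 μg/ml, in medium. Biomass: 0.1% crystal violet for 30 min at room temperature, water washes, ethanol-acetone (80:20) solubilization, absorbance at 570 nm.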

Streptococcus pyogenes [2] = experiment: Bactericidal activity against Streptococcus pyogenes VT 59 assessed as eradication of pre-formed biofilm at 1 to 10 times MIC after 24 hrs; type: functional, organism-based
Summary of the method: (§2)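 Biofilms were grown 24 h at 37°C in 96-well plates from a 24-h broth culture (inoculum 7.53 ± 0.22 log10 CFU/ml). […] Read-out was crystal-violet biomass (OD570) and CFU by serial dilution plating.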

Haemophilus influenzae [3] = experiment: Antimicrobial activity against Haemophilus influenzae VT450-2006 by broth microdilution method; type: functional
Summary of the method: (§3)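 MICs by broth microdilution following CLSI guidelines, in cation-adjusted Mueller-Hinton broth or Haemophilus test medium broth. Cultures were grown at 37°C without shaking.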

Escherichia coli [4] = experiment: Bactericidal activity against Escherichia coli ATCC 25922 assessed as eradication of pre-formed biofilm at 1 to 10 times MIC after 24 hrs; type: functional, organism-based; summary of the method: as §2
Acinetobacter baumannii [5] = experiment: Antimicrobial activity against Acinetobacter baumannii VT 126 by broth microdilution method; type: functional; summary of the method: as §3
Pseudomonas aeruginosa [6] = experiment: Bactericidal activity against Pseudomonas aeruginosa ATCC 27853 assessed as eradication of pre-formed biofilm at 50 times MIC after 24 hrs; type: functional; summary of the method: as §1
Acinetobacter baumannii [7] = experiment: Bactericidal activity against Acinetobacter baumannii VT 126 assessed as eradication of pre-formed biofilm at 50 times MIC after 24 hrs by serial dilution; type: functional
Summary of the method: (§4)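 Preformed 24-h biofilms in 96-well plates got antibiotic at 50 times MIC, DNase I at 5 μg/ml, or both, for 24 h at 37°C. Wells were scraped into 1.0 ml of 0.15 M phosphate buffer pH 7.2, serially diluted and plated; result is log10 CFU/well. Mean ± SEM of three independent experiments, counts done in triplicate.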

Pseudomonas aeruginosa [8] = experiment: Bactericidal activity against Pseudomonas aeruginosa ATCC 27853 assessed as eradication of pre-formed biofilm at 50 times MIC after 24 hrs by serial dilution; type: functional; summary of the method: as §4
Pseudomonas aeruginosa [9] = experiment: Bactericidal activity against Pseudomonas aeruginosa ATCC 27853 assessed as eradication of pre-formed biofilm at 1 to 10 times MIC after 24 hrs; type: functional, organism-based; summary of the method: as §2
Haemophilus influenzae [10] = experiment: Bactericidal activity against Haemophilus influenzae VT450-2006 assessed as eradication of pre-formed biofilm at 50 times MIC after 24 hrs by serial dilution; type: functional; summary of the method: as §4
Staphylococcus aureus [11] = experiment: Antimicrobial activity against Staphylococcus aureus ATCC 29213 by broth microdilution method; type: functional; summary of the method: as §3
Staphylococcus aureus [12] = experiment: Bactericidal activity against Staphylococcus aureus ATCC 29213 assessed as eradication of pre-formed biofilm at 50 times MIC after 24 hrs by serial dilution; type: functional; summary of the method: as §4
Pseudomonas aeruginosa [13] = experiment: Antimicrobial activity against Pseudomonas aeruginosa ATCC 27853 by broth microdilution method; type: functional; summary of the method: as §3
Escherichia coli [14] = experiment: Bactericidal activity against Escherichia coli ATCC 25922 assessed as eradication of pre-formed biofilm at 50 times MIC after 24 hrs by serial dilution; type: functional; summary of the method: as §4
Acinetobacter baumannii [15] = experiment: Bactericidal activity against Acinetobacter baumannii VT 126 assessed as eradication of pre-formed biofilm at 1 to 10 times MIC after 24 hrs; type: functional, organism-based; summary of the method: as §2
Klebsiella pneumoniae [16] = experiment: Antimicrobial activity against Klebsiella pneumoniae VT 1367 by broth microdilution method; type: functional; summary of the method: as §3
Streptococcus pyogenes [17] = experiment: Antimicrobial activity against Streptococcus pyogenes VT 59 by broth microdilution method; type: functional; summary of the method: as §3
Klebsiella pneumoniae [18] = experiment: Bactericidal activity against Klebsiella pneumoniae VT 1367 assessed as eradication of pre-formed biofilm at 50 times MIC after 24 hrs by serial dilution; type: functional; summary of the method: as §4
Haemophilus influenzae [19] = experiment: Bactericidal activity against Haemophilus influenzae VT450-2006 assessed as eradication of pre-formed biofilm at 1 to 10 times MIC after 24 hrs; type: functional, organism-based; summary of the method: as §2
Klebsiella pneumoniae [20] = experiment: Bactericidal activity against Klebsiella pneumoniae VT 1367 assessed as eradication of pre-formed biofilm at 1 to 10 times MIC after 24 hrs; type: functional, organism-based; summary of the method: as §2
Escherichia coli [21] = experiment: Antimicrobial activity against Escherichia coli ATCC 25922 by broth microdilution method; type: functional; summary of the method: as §3
Streptococcus pyogenes [22] = experiment: Bactericidal activity against Streptococcus pyogenes VT 59 assessed as eradication of pre-formed biofilm at 50 times MIC after 24 hrs by serial dilution; type: functional; summary of the method: as §4
Staphylococcus aureus [23] = experiment: Bactericidal activity against Staphylococcus aureus ATCC 29213 assessed as eradication of pre-formed biofilm at 1 to 10 times MIC after 24 hrs by serial dilution; type: functional, organism-based; summary of the method: as §2
Streptococcus pyogenes [24] = experiment: Bactericidal activity against Streptococcus pyogenes VT 59 assessed as eradication of pre-formed biofilm at 50 times MIC after 24 hrs; type: functional; summary of the method: as §1
Haemophilus influenzae [25] = experiment: Bactericidal activity against Haemophilus influenzae VT450-2006 assessed as eradication of pre-formed biofilm at 50 times MIC after 24 hrs; type: functional; summary of the method: as §1
Acinetobacter baumannii [26] = experiment: Bactericidal activity against Acinetobacter baumannii VT 126 assessed as eradication of pre-formed biofilm at 50 times MIC after 24 hrs; type: functional; summary of the method: as §1
Staphylococcus aureus [27] = experiment: Bactericidal activity against Staphylococcus aureus ATCC 29213 assessed as eradication of pre-formed biofilm at 50 times MIC after 24 hrs; type: functional; summary of the method: as §1
Klebsiella pneumoniae [28] = experiment: Bactericidal activity against Klebsiella pneumoniae VT 1367 assessed as eradication of pre-formed biofilm at 50 times MIC after 24 hrs; type: functional; summary of the method: as §1

Row | Compound | inhibition (INH) (Escherichia coli [1]) [%] | inhibition (Streptococcus pyogenes [2]) | MIC (Haemophilus influenzae [3]) [µg/mL] | inhibition (Escherichia coli [4]) | MIC (Acinetobacter baumannii [5]) [µg/mL] | inhibition (INH) (Pseudomonas aeruginosa [6]) [%] | log10cfu (Acinetobacter baumannii [7]) | log10cfu (Pseudomonas aeruginosa [8]) | inhibition (Pseudomonas aeruginosa [9]) | log10cfu (Haemophilus influenzae [10]) | MIC (Staphylococcus aureus [11]) [µg/mL] | log10cfu (Staphylococcus aureus [12]) | MIC (Pseudomonas aeruginosa [13]) [µg/mL] | log10cfu (Escherichia coli [14]) | inhibition (Acinetobacter baumannii [15]) | MIC (Streptococcus pyogenes [17]) [µg/mL] | inhibition (Haemophilus influenzae [19]) | inhibition (Klebsiella pneumoniae [20]) | log10cfu (Streptococcus pyogenes [22]) | inhibition (Staphylococcus aureus [23]) | other results
1 | CO/N=C(\C(=O)N[C@@H]1C(=O)N2C(C(=O)O)=C(COC(C)=O)CS[C@H]12)c1csc(N)n1 [CEFOTAXIME] | 10 | inactive | 0.16 (≈ 0.351 µM) | inactive | 1.5 (≈ 3.29 µM) | 10 | 8.32 | 8.68 | inactive | 8.45 | 3.8 (≈ 8.34 µM) | 9.67 | 64 (≈ 141 µM) | 8.66 | inactive | 0.03 (≈ 0.0659 µM) | inactive | inactive | 8.2 | inactive | MIC (Klebsiella pneumoniae [16]): 0.06 µg/mL (≈ 0.132 µM); log10cfu (Klebsiella pneumoniae [18]): 8.54; MIC (Escherichia coli [21]): 1.5 µg/mL (≈ 3.29 µM)
2 | CC[C@H]1OC(=O)[C@H](C)[C@@H](O[C@H]2C[C@@](C)(OC)[C@@H](O)[C@H](C)O2)[C@H](C)[C@@H](O[C@@H]2O[C@H](C)C[C@H](N(C)C)[C@H]2O)[C@](C)(O)C[C@@H](C)CN(C)[C@H](C)[C@@H](O)[C@]1(C)O [AZITHROMYCIN] |  | inactive | 1 (≈ 1.34 µM) | inactive |  |  |  |  | inactive | 8.14 | 0.3 (≈ 0.401 µM) | 9.75 |  |  | inactive | 0.25 (≈ 0.334 µM) | inactive | inactive | 8.24 | inactive | inhibition (INH) (Streptococcus pyogenes [24]): 20%
3 | C[C@H]1COc2c(N3CCN(C)CC3)c(F)cc3c(=O)c(C(=O)O)cn1c23.C[C@H]1COc2c(N3CCN(C)CC3)c(F)cc3c(=O)c(C(=O)O)cn1c23.O [LEVOFLOXACIN] | 10 | inactive | 0.07 | inactive | 8 | 10 | 8.26 | 8.69 | inactive | 8.25 | 0.3 | 7.39 | 0.6 | 8.46 | inactive | 0.5 | inactive | inactive | 6.39 | inactive | inhibition (INH) (Haemophilus influenzae [25]): 10%; inhibition (INH) (Acinetobacter baumannii [26]): 10%; inhibition (INH) (Staphylococcus aureus [27]): 10%; inhibition (INH) (Klebsiella pneumoniae [28]): 10%; inhibition (INH) (Streptococcus pyogenes [24]): 10%; MIC (Klebsiella pneumoniae [16]): 0.15 µg/mL; log10cfu (Klebsiella pneumoniae [18]): 8.62; MIC (Escherichia coli [21]): 0.035 µg/mL
4 | CO[C@H]1/C=C/O[C@@]2(C)Oc3c(C)c(O)c4c(O)c(c(/C=N/N5CCN(C)CC5)c(O)c4c3C2=O)NC(=O)/C(C)=C\C=C\[C@H](C)[C@H](O)[C@@H](C)[C@@H](O)[C@@H](C)[C@H](OC(C)=O)[C@@H]1C [RIFAMPIN] | 10 | inactive | 0.8 (≈ 0.972 µM) | inactive | 8 (≈ 9.72 µM) | 10 | 8.15 | 8.56 | inactive | 8.14 | 0.25 (≈ 0.304 µM) | 7.5 | 16 (≈ 19.4 µM) | 8.58 | inactive | 0.25 (≈ 0.304 µM) | inactive | inactive | 6.44 | inactive | inhibition (INH) (Haemophilus influenzae [25]): 10%; inhibition (INH) (Acinetobacter baumannii [26]): 10%; inhibition (INH) (Staphylococcus aureus [27]): 10%; inhibition (INH) (Klebsiella pneumoniae [28]): 10%; inhibition (INH) (Streptococcus pyogenes [24]): 10%; MIC (Klebsiella pneumoniae [16]): 16 µg/mL (≈ 19.4 µM); log10cfu (Klebsiella pneumoniae [18]): 8.5; MIC (Escherichia coli [21]): 8 µg/mL (≈ 9.72 µM)
5 | CC1(C)S[C@@H]2[C@H](NC(=O)[C@H](N)c3ccccc3)C(=O)N2[C@H]1C(=O)O [AMPICILLIN] | 10 | inactive | 0.5 (≈ 1.43 µM) | inactive | 50 (≈ 143 µM) | 10 | 8.29 | 8.62 | inactive | 8.44 | 0.025 (≈ 0.0715 µM) | 9.51 | 128 (≈ 366 µM) | 8.55 | inactive | 0.25 (≈ 0.715 µM) | inactive | inactive | 8.16 | inactive | MIC (Klebsiella pneumoniae [16]): 64 µg/mL (≈ 183 µM); log10cfu (Klebsiella pneumoniae [18]): 8.33; MIC (Escherichia coli [21]): 16 µg/mL (≈ 45.8 µM)
